Test results published in article PMC3207488 (Bioorganic & medicinal chemistry, 2011).
Read-outs that look alike come from different tables or passages of the source. One block for each molecule: values may come before it.

Key:
[1] = test system: TNF-α-induced NFκB activity; assay: NFκB luciferase assay; assay type: cell-based, human; settings: for inhibition at 50 µM: HEK293, read-out: NFκB % inhib.; for NFκB % inhib.: 50 μM
Outline: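 HEK293 line carrying a chromosomally integrated luciferase reporter driven by the NFκB response element. Cells incubated 6 h with TNFα plus test compound, then luciferase activity read. Inhibition expressed as % relative to TNFα-treated control. IC50 from dose-response of five serial dilutions, mean of two experiments.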

aromatase (CYP19) = target: T1, aromatase (CYP19) (Homo sapiens, UniProt P11511); assay: Aromatase assay; assay type: biochemical; settings: for inhibition at 50 µM: read-out: Aromatase % inhib., 50 μM; for inhibition at 50 µM / Aromatase % inhib.: vs vehicle-treated controls; for Aromatase % inhib.: 50 μM
T1 sequence (P11511 1-503): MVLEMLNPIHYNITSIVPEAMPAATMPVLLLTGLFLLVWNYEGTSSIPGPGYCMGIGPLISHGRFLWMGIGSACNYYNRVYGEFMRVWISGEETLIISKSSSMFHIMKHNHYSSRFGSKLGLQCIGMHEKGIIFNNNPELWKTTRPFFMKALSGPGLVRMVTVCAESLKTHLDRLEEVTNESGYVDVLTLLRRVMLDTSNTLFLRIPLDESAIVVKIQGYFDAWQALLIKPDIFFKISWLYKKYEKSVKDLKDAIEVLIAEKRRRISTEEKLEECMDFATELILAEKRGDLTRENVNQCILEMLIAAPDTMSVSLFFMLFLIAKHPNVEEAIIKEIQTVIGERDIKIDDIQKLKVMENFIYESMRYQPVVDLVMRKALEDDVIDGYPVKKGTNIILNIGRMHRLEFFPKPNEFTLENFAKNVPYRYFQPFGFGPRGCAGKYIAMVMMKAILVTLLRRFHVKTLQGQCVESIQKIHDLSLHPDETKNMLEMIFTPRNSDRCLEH

[2] = test system: quinone reductase 1 (QR1); assay: QR1 induction in cell culture; assay type: cell-based, murine; settings: 50 μM; Hepa 1c1c7 cells
Outline: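 Hepa 1c1c7 murine hepatoma cells. QR1 measured by NADPH-dependent, menadiol-mediated reduction of MTT to blue formazan, with protein determined by crystal violet staining of identical plates. Specific activity given as nmol formazan/mg protein/min. IR is the ratio of treated to DMSO-control specific activity. CD (concentration doubling activity) derived by dose-response for IR >2.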

[3] = test system: Hepa 1c1c7 murine hepatoma cells; assay: Cell survival in the QR1 assay; assay type: cell-based; settings: for viability at 50 µM: Mus musculus, Hepa-1c1c7, read-out: QR1 % surv.; for QR1 % surv.: 50 μM, cell survival in comparison with vehicle-treated controls
RAW 264.7 cells = assay: Cell survival in the nitrite assay; assay type: cell-based, murine; settings: for viability at 50 µM: Mus musculus, RAW264.7, 20 h, read-out: Nitrite assay % surv.; for Nitrite assay % surv.: 50 μM, RAW 264.7 cells
Outline: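 RAW 264.7 cells held 24 h at 37°C, 5% CO2, then given serially diluted test compound for 15 min. LPS (1 μg/mL) or no LPS added for a further 20 h. Viability assessed by SRB protein staining under the same conditions as the nitrite assay, as % survival versus vehicle-treated controls.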

[4] = test system: Human embryonic kidney cells 293; assay: Cell survival in the NFκB assay; assay type: cell-based; settings: for viability at 50 µM: Homo sapiens, HEK293, 6 h, read-out: NFκB % surv.; for NFκB % surv.: 50 μM, 293 cells
MCF7 breast cancer cells = assay: SRB assay: MCF7 cell proliferation; assay type: cell-based; settings: for viability at 50 µM: Homo sapiens, MCF7, 72 h, read-out: SRB assay % surv.; for SRB assay % surv.: MCF7 cells, 72 h
Outline: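 MCF7 cells (1 × 10^4 per well) plated with test compound, 72 h at 37°C, 5% CO2. Fixed in 10% TCA for 30 min, stained with 0.4% SRB in 1% acetic acid for 30 min, then washed with 1% acetic acid. Bound dye dissolved in 10 mM Tris (pH 10.0) and A515 read. Survival given as % of vehicle-treated controls.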

[5] = test system: various human cancer cell lines; settings: natural callophycin A; cited from earlier work
[6] = test system: nitric oxide (NO) production in LPS-stimulated RAW 264.7 murine macrophage cells; assay: Nitrite assay: NO production in LPS-stimulated RAW 264.7 cells; assay type: cell-based

Molecule: O=C(O)[C@H]1Cc2c([nH]c3ccccc23)CN1 [Compound 1b, 1,2,3,4-tetrahydro-β-carboline-3-carboxylic acid]
inhibition at 50 µM ([1]; Homo sapiens): -72.5%

inhibition at 50 µM (aromatase (CYP19)): > 50%
Molecule: C=CCOC(=O)N1Cc2[nH]c3ccccc3c2C[C@H]1C(=O)OC [Compound 3a, (S)-2-Allyl 3-methyl 3,4-dihydro-1H-pyrido[3,4-b]indole-2,3(9H)-dicarboxylate]

IC50 (aromatase (CYP19)): 64.5 µM
inhibition at 50 µM (aromatase (CYP19)): 41.5%
IC50 ([1]; Homo sapiens, HEK293, read-out: NFκB IC50): 16.2 µM
Molecule: COC(=O)[C@@H]1Cc2c([nH]c3ccccc23)CN1C(=O)OCC(C)C [Compound 3b, (S)-2-Isobutyl 3-methyl 3,4-dihydro-1H-pyrido[3,4-b]indole-2,3(9H)-dicarboxylate]
QR1 IR (induction ratio) [2]: 1.7
viability at 50 µM [3]: 88.3%
viability at 50 µM (RAW 264.7 cells): 105%
inhibition at 50 µM ([1]; Homo sapiens): 59.8%
viability at 50 µM [4]: 95.6%
viability at 50 µM (MCF7 breast cancer cells): 76.7%

inhibition at 50 µM (aromatase (CYP19)): > 50%
Molecule: COC(=O)[C@@H]1Cc2c([nH]c3ccccc23)CN1C(=O)NC(C)C [Compound 6b, (S)-Methyl 2-(isopropylcarbamoyl)-2,3,4,9-tetrahydro-1H-pyrido[3,4-b]indole-3-carboxylate]

Molecule: CC(C)COC(=O)N1Cc2[nH]c3ccccc3c2C[C@H]1C(=O)O [Compound 7b, (S)-2-(Isobutoxycarbonyl)-2,3,4,9-tetrahydro-1H-pyrido[3,4-b]indole-3-carboxylic acid]
QR1 IR (induction ratio) [2]: 1.8
viability at 50 µM [3]: 94.2%
IC50 (aromatase (CYP19)): 72 µM
inhibition at 50 µM (aromatase (CYP19)): 40%
viability at 50 µM (RAW 264.7 cells): 137%
inhibition at 50 µM ([1]; Homo sapiens): 42.6%
viability at 50 µM [4]: 138%
viability at 50 µM (MCF7 breast cancer cells): 105%

inhibition at 50 µM (aromatase (CYP19)): > 50%
Molecule: O=C(O)[C@@H]1Cc2c([nH]c3ccccc23)CN1Cc1ccc(O)cc1 [Compound 12a, (S)-Callophycin A]

Molecule: O=C(O)C1Cc2c([nH]c3ccccc23)CN1Cc1ccc(O)cc1 (stereo not shown) [callophycin A, Callophycin A]
inhibition of MCF7 cell proliferation (in words) (MCF7 breast cancer cells; 50 μM): didn’t show the inhibitory activity
antiproliferative effects [5]: low micromolar concentrations

Molecule: (R)-2-(Isobutoxycarbonyl)-2,3,4,9-tetrahydro-1H-pyrido[3,4-b]indole-3-carboxylic acid [Compound 7d]
QR1 IR (induction ratio) [2]: 1.5
QR1 % surv. [3]: 87.5%
Aromatase % inhib. (aromatase (CYP19)): 36.3%
Nitrite assay % inhib. ([6]; 50 μM): 1.5%
Nitrite assay % surv. (RAW 264.7 cells): 134.4%
NFκB % inhib. ([1]; TNFα-treated 293 cells): 46.1%
NFκB % surv. [4]: 264.3%
SRB assay % surv. (MCF7 breast cancer cells; 50 μM): 97.4%

Aromatase % inhib. (aromatase (CYP19)): 31.7%
NFκB % inhib. ([1]; TNFα-treated 293 cells): 91.6%
IC50 ([1]; read-out: NFκB IC50, TNFα-treated 293 cells): 4.8 µM
Molecule: (R)-2-Isobutyl 3-methyl 3,4-dihydro-1H-pyrido[3,4-b]indole-2,3(9H)-dicarboxylate [Compound 3d]
QR1 IR (induction ratio) [2]: 1.1
QR1 % surv. [3]: 78.8%
IC50 ([6]; read-out: Nitrite assay IC50): 2.8 µM
Nitrite assay % surv. (RAW 264.7 cells): 92.6%
NFκB % surv. [4]: 112.3%
SRB assay % surv. (MCF7 breast cancer cells; 50 μM): 72.0%
